Reference: article PMC4481138 (Nuclear medicine and biology, 2015)

Tests used:
[1] = system: SK-N-SH human neuroblastoma cells; experiment: Paired-label uptake by NET-expressing tumor cells; format: cell-based; settings: 2 h, 37 °C, absence of inhibitor, paired-label [^18F]FPOIBG / [^125I]MIBG
Method in brief: (§1)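 Cells were seeded at 5 × 10^5/well and held overnight at 37 °C, 5% CO2 (SK-N-SH: RPMI 1640 + FCS; SK-N-BE(2c): DMEM, 15% FCS; UVW-NAT: MEM, 10% FCS, 1 g/L geneticin), then PBS-washed into fresh medium. Tracers were co-incubated 2 h at 37 °C (~3.7 kBq radioiodinated, 18.5 kBq 18F). Parallel desipramine wells gave non-specific uptake. NaOH lysates and supernatants were dual-label gamma-counted and reported as % input dose.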

[2] = system: SK-N-BE(2c) human neuroblastoma cells; experiment: Paired-label uptake by NET-expressing tumor cells; format: cell-based; settings: SK-N-BE(2c) cells, 2 h, 37 °C, absence of inhibitor, paired-label [^18F]FPOIBG / [^125I]MIBG
Method in brief: as §1

[3] = cited from earlier work
[4] = system: UVW human glioma cells transfected to express NET (UVW-NAT); experiment: Paired-label uptake by NET-expressing tumor cells; format: cell-based; settings: 2 h, 37 °C, absence of inhibitor, paired-label [^18F]FPOIBG / [^125I]MIBG
Method in brief: as §1

[5] = Paired-label biodistribution in normal mice; format: in vivo, Balb/c mice; settings: for heart uptake after DMI pretreatment as percent of controls: experiment [^18F]FPOBBG / [^125I]MIBG; for heart uptake after DMI pretreatment: DMI 10 mg per kg i.p. 30 min before tracer
Method in brief: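 Balb/c mice received the radiotracer pair in 100 μL PBS via tail vein: 185 kBq radioiodinated reference plus 296 kBq 18F test compound. Groups of 5 were killed by isoflurane overdose at 1, 2 and 4 h. Organs and blood were blot-dried, weighed and dual-channel gamma counted, giving %ID/g. For blocking, DMI 10 mg per kg i.p. was given 30 min pre-tracer, with sacrifice 1 h later. Co-administered agents were compared by paired 2-tailed t-test.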

SK-N-SH cells = settings: cited from earlier work
[6] = system: three NET-expressing cell lines (SK-N-SH, UVW-NAT, SK-N-BE(2c)); format: cell-based, human; settings: 2 and 4 h, specific uptake (Figure 3)
Method in brief: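 NET-expressing human cells (SK-N-SH, SK-N-BE(2c), NET-transfected UVW glioma) were plated at 5 × 10^5 per well and cultured overnight at 37°C, 5% CO2. They were washed, given fresh medium and incubated with the radioiodine pair (about 3.7 kBq each) at 37°C for 2 and 4 h, with or without desipramine. After cold PBS washes, cells were lysed with 1 N NaOH at 37°C, 10 min twice. Dual-label gamma counting gave cell-associated fraction of total radioactivity.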

[7] = target: norepinephrine transporter (NET) (Bos taurus, UniProt P51143); format: cell-based, human; settings: read-out: IC50, competitive inhibition of [^125I]MIBG uptake; UVW-NAT cells, 2 h at 37 °C, unlabeled compound 10^−9 to 10^−3 M
norepinephrine transporter (NET), sequence (P51143 whole entry): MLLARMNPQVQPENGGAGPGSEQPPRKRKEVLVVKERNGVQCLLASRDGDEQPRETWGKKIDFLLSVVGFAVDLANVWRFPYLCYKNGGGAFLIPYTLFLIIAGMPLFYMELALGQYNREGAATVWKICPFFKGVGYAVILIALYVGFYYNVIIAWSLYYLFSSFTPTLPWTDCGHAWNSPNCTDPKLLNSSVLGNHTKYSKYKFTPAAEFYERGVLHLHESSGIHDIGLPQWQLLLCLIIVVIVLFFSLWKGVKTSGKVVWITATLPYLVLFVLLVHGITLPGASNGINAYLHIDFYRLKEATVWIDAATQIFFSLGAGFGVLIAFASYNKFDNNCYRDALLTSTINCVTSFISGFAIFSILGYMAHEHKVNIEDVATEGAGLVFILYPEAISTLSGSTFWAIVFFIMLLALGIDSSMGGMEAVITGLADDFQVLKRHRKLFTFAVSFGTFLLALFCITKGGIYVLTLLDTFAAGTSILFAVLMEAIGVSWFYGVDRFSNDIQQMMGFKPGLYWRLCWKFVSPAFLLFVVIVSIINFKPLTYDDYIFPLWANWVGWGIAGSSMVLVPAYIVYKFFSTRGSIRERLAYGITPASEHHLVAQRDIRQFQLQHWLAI
Method in brief: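 UVW-NAT cells (NET-transfected human glioma; MEM, 10% FCS, 1 g/L geneticin) seeded at 8 × 10^4/well and held overnight at 37 °C. After cold-PBS washes, fresh medium, [125I]MIBG (3.7 kBq) and unlabeled competitor (10−9 to 10−3 M final) were added for 2 h at 37 °C. Cells were washed, lysed in 1 N NaOH and gamma-counted with supernatants and input standards. IC50 came from nonlinear regression of uptake versus concentration.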

[8] = system: PC-12 rat pheochromocytoma xenografts; settings: 8 h, single label format, PC-12 xenograft mice; cited from earlier work
UVW-NAT cells = settings: cited from earlier work
[9] = i.v., 1 h, no DMI (controls), paired-label
[10] = i.v., 2 h, paired-label [^18F]FPOBBG / [^125I]MIBG
[11] = i.v., 4 h, paired-label [^18F]FPOBBG / [^125I]MIBG

Q: Which results are given for `NC(N)=NCc1cccc([125I])c1` [[^125I]MIBG]?
A: uptake (cell-associated radioactivity as percentage of input dose) [1]: 57.3 ± 8.1%; uptake (cell-associated radioactivity as percentage of input dose) [2]: 66.3 ± 3.6%; reduction of myocardial uptake by DMI pretreatment [3]: 42 ± 4%; uptake (cell-associated radioactivity as percentage of input dose) [4]: 82.7 ± 8.9%; heart uptake after DMI pretreatment as percent of controls ([5]; 1 h): 69%; heart uptake after DMI pretreatment as percent of control values ([5]; 1 h, experiment with co-injected [^18F]FPOIBG): 57%; heart uptake [5, 9]: 18.7 ± 7.7 % ID/g; heart uptake [5, 10]: 16.1 ± 1.4 % ID/g; heart uptake [5, 11]: 10.2 ± 0.9 % ID/g

Q: For `N=C(N)NCc1ccc([18F])c(I)c1` [[^18F]FIBG, 4-[^18F]fluoro-3-iodobenzylguanidine], which “uptake in SK-N-SH cells, higher than that of co-incubated n.c.a. [^125I]MIBG” value (SK-N-SH cells) is on record?
A: about 15%

Q: Which “uptake (cell-associated radioactivity as percentage of input dose)” value [1] does the source give for `N=C(N)NCc1ccc(OCCC[18F])c(I)c1` [[^18F]FPOIBG, 4-(3-[^18F]Fluoropropoxy)-3-iodobenzylguanidine] here?
A: 10.2 ± 1.5%

Q: What about the “uptake (cell-associated radioactivity as percentage of input dose)” value [2] of the same molecule?
A: 13.3 ± 2.5%

Q: What about the “uptake (cell-associated radioactivity as percentage of input dose)” value [4] of the same molecule?
A: 39.6 ± 13.4%

Q: What about the “heart uptake after DMI pretreatment” value ([5]; 1 h) of the same molecule?
A: 13.2 ± 3.3 % ID/g

Q: What about the “bone uptake relative to that of [^18F]FPOBBG” value ([5]; 4 h, indicator of defluorination) of the same molecule?
A: about 4 fold

Q: What about the “myocardial uptake as percent of that of [^125I]MIBG” value ([5]; i.v., three time points (1, 2, 4 h), paired-label) of the same molecule?
A: 72–74%

Q: For `N=C(N)NCc1ccc(OCCC[18F])c(Br)c1` [[^18F]FPOBBG, 4-(3-[^18F]Fluoropropoxy)-3-bromobenzylguanidine], which “heart uptake after DMI pretreatment as percent of controls” value ([5]; 1 h) is on record?
A: 73%

Q: What about the heart uptake [5, 9] of the same molecule?
A: 21.1 ± 5.6 % ID/g

Q: What about the heart uptake [5, 10] of the same molecule?
A: 20.1 ± 2.4 % ID/g

Q: What about the heart uptake [5, 11] of the same molecule?
A: 16.5 ± 2.3 % ID/g

Q: For `N=C(N)NCc1cccc([131I])c1` [[^131I]MIBG], which “reduction of heart uptake by DMI” value ([5]; 1 h, experiment with co-injected [^125I]FPOIBG) is on record?
A: 51%

Q: Which “uptake as percent of [^131I]MIBG” value [6] does the source give for `N=C(N)NCc1ccc(OCCCF)c([125I])c1` [[^125I]FPOIBG, 4-(3-Fluoropropoxy)-3-[^125I]iodobenzylguanidine] here?
A: 31–53%

Q: What about the “hepatic (liver) uptake compared with co-injected radioiodinated MIBG” value [5] of the same molecule?
A: lower liver uptake

Q: And the “heart uptake after DMI pretreatment” value ([5]; 1 h)?
A: 17.8 ± 1.8 % ID/g

Q: What about the “thyroid uptake (indicator of deiodination)” value ([5]; compared with [^131I]MIBG) of the same molecule?
A: relatively low

Q: And the “heart uptake as percent of that of [^131I]MIBG” value ([5]; i.v., 1–4 h, paired-label)?
A: 41–61%

Q: With `N=C(N)NCc1ccc(OCCCF)c(Br)c1` [FPOBBG, 4-(3-Fluoropropoxy)-3-bromobenzylguanidine] as the molecule, how does the IC50 [7] read?
A: 11 ± 2.9 µM

Q: Which “uptake in both tumor and heart relative to [^123I]MIBG” value [8] does the source give for `NC(N)=NCc1cccc([76Br])c1` [[^76Br]MBBG, ^76Br-meta-bromobenzylguanidine] here?
A: about 4 fold

Q: And the “reduction of myocardial uptake by DMI pretreatment” value [3]?
A: 64 ± 3%

Q: For `N=C(N)NCc1cccc(I)c1` [MIBG, meta-iodobenzylguanidine], which IC50 [7] is on record?
A: 1.5 ± 1.1 µM

Q: For `N=C(N)NCc1cccc([131I])c1` [MIBG, meta-iodobenzylguanidine], which “uptake in UVW-NAT cells compared to that in SK-N-BE(2c)” value (UVW-NAT cells) is on record?
A: two-fold higher

Q: For `N=C(N)NCc1ccc(OCCCF)c(I)c1` [FPOIBG, 4-(3-Fluoropropoxy)-3-iodobenzylguanidine], which IC50 [7] is on record?
A: 20 ± 0.1 µM
